# pIC50: −log10 of the molar value.
# Columns and labels:
# NHDF = assay: Cytotoxicity against NHDF after 72 hrs by MTT assay; type: cell-based; conditions: Homo sapiens
# Outline: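 NHDF grown in DMEM with 5% FBS at 37°C, 5% CO2. Seeded at 1500-5000 cells/well, 24 h, then compound added in DMSO-containing medium (final DMSO 0.1%) for 72 h. MTT (5 mg/mL in medium) added for 4 h at 37°C, formazan dissolved in DMSO, absorbance read at 570 nm.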
# A549 [1] = assay: Cytotoxicity against human A549 cells assessed as inhibition of cell proliferation at 20 uM after 72 hrs by MTT assay relative to control; type: functional; conditions: A549, 72 h
# Outline: (§1)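 Single-concentration screen at 20 μM with 72 h exposure in DMEM with 10% FBS, final DMSO 0.1%. Read-out was MTT (5 mg/mL, 4 h, 37°C), DMSO solubilisation and absorbance at 570 nm, expressed as percent inhibition. Lines reaching a threshold percentage went on to IC50 determination.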
# SW-620 [2] = assay: Cytotoxicity against human SW620 cells assessed as inhibition of cell proliferation at 20 uM after 72 hrs by MTT assay relative to control; type: functional; conditions: SW-620, 72 h; outline: as §1
# A549 [3] = assay: Cytotoxicity against human A549 cells after 72 hrs by MTT assay; type: functional, cell-based; conditions: A549, 72 h
# Outline: (§2)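 Tumour lines kept in DMEM with 10% FBS and 1% penicillin/streptomycin at 37°C, 5% CO2. Seeded at 1500-5000 cells/well by doubling time and size, 24 h, then compound in DMSO-containing medium (final DMSO 0.1%) for 72 h. MTT (5 mg/mL) 4 h at 37°C, DMSO solubilisation, absorbance at 570 nm.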
# [4] = Cytotoxicity against human EJ28 cells after 72 hrs by MTT assay; type: functional, cell-based; conditions: EJ-28, 72 h; outline: as §2
# SW-620 [5] = assay: Cytotoxicity against human SW620 cells after 72 hrs by MTT assay; type: functional, cell-based; conditions: SW-620, 72 h; outline: as §2
# [6] = Cytotoxicity against human EJ28 cells assessed as inhibition of cell proliferation at 20 uM after 72 hrs by MTT assay relative to control; type: functional; conditions: EJ-28, 72 h; outline: as §1
# MCF7 [7] = assay: Cytotoxicity against human MCF7 cells after 72 hrs by MTT assay; type: functional, cell-based; conditions: MCF7, 72 h; outline: as §2
# HT-1080 [8] = assay: Cytotoxicity against human HT1080 cells after 72 hrs by MTT assay; type: functional, cell-based; conditions: HT-1080, 72 h; outline: as §2
# HT-1080 [9] = assay: Cytotoxicity against human HT1080 cells assessed as inhibition of cell proliferation at 20 uM after 72 hrs by MTT assay relative to control; type: functional; conditions: HT-1080, 72 h; outline: as §1
# MCF7 [10] = assay: Cytotoxicity against human MCF7 cells assessed as inhibition of cell proliferation at 20 uM after 72 hrs by MTT assay relative to control; type: functional; conditions: MCF7, 72 h; outline: as §1
SMILES,pIC50 (NHDF),inhibition at 20 µM (A549 [1]) [%],inhibition at 20 µM (SW-620 [2]) [%],pIC50 (A549 [3]),pIC50 [4],pIC50 (SW-620 [5]),inhibition at 20 µM [6] [%],pIC50 (MCF7 [7]),pIC50 (HT-1080 [8]),inhibition at 20 µM (HT-1080 [9]) [%],inhibition at 20 µM (MCF7 [10]) [%]
COc1cccc(/C=C2\CCC/C(=C\c3ccc(Cl)cc3Cl)C2=O)c1OC,4.31,> 50,> 50,< 4.70,< 4.70,4.79,> 50,< 4.70,< 4.70,> 50,> 50
COc1ccc(/C=C2\CCC/C(=C\c3cccc(Cl)c3Cl)C2=O)cc1OC,4.73,> 50,> 50,< 4.70,4.98,4.97,> 50,4.84,5.06,> 50,> 50
COc1ccc(/C=C2\CCC/C(=C\c3cccc(Br)c3)C2=O)cc1OC,4.91,> 50,> 50,4.89,5.31,5.38,> 50,5.28,5.28,> 50,> 50
COc1cccc(/C=C2\CCC/C(=C\c3cccc(OC)c3OC)C2=O)c1OC,4.51,> 50,> 50,4.94,5.08,5.08,> 50,5.30,5.21,> 50,> 50
COc1cccc(/C=C2\CCC/C(=C\c3cc(OC)c(OC)c(OC)c3)C2=O)c1OC,5.10,> 50,> 50,5.23,5.62,5.60,> 50,5.85,5.64,> 50,> 50
COc1ccc(/C=C2\CCC/C(=C\c3cccc(OC)c3OC)C2=O)cc1OC,4.83,> 50,> 50,4.84,5.18,5.19,> 50,5.19,5.19,> 50,> 50
COc1ccc(/C=C2\CCC/C(=C\c3ccc(Cl)c(Cl)c3)C2=O)cc1OC,5.00,> 50,> 50,5.16,5.47,5.40,> 50,5.36,5.51,> 50,> 50
COc1cccc(/C=C2\CCC/C(=C\c3ccccc3Br)C2=O)c1OC,< 4.30,> 50,> 50,< 4.70,4.97,4.92,> 50,5.01,4.97,> 50,> 50
COc1ccc(/C=C2\CCC/C(=C\c3cc(Cl)cc(Cl)c3)C2=O)cc1OC,5.08,> 50,> 50,5.26,5.38,5.60,> 50,5.42,5.52,> 50,> 50
COc1cc(/C=C2\CCC/C(=C\c3ccc(OC)c(OC)c3)C2=O)ccc1O,4.86,> 50,> 50,4.99,5.34,5.35,> 50,5.10,5.34,> 50,> 50
COc1ccc(/C=C2\CCC/C(=C\c3ccc(OC)c(OC)c3)C2=O)c(OC)c1,< 4.30,> 50,> 50,< 4.70,< 4.70,< 4.70,> 50,4.81,4.77,> 50,> 50
COc1ccc(/C=C2\CCC/C(=C\c3cccc(OC)c3OC)C2=O)c(OC)c1,< 4.30,> 50,> 50,< 4.70,< 4.70,< 4.70,> 50,< 4.70,< 4.70,> 50,> 50
COc1cccc(/C=C2\CCC/C(=C\c3ccc(OC)c(OC)c3)C2=O)c1,4.94,> 50,> 50,5.17,5.38,5.43,> 50,5.34,5.34,> 50,> 50
COc1cccc(/C=C2\CCC/C(=C\c3cccc(OC)c3OC)C2=O)c1,4.79,> 50,> 50,4.79,5.00,5.15,> 50,5.23,5.00,> 50,> 50
COc1ccc(/C=C2\CCC/C(=C\c3ccccc3Br)C2=O)cc1OC,4.66,> 50,> 50,< 4.70,5.13,5.28,> 50,5.02,5.08,> 50,> 50
COc1ccc(/C=C2\CCC/C(=C\c3cccc(OC)c3OC)C2=O)cc1,4.36,> 50,> 50,< 4.70,4.77,4.87,> 50,4.73,4.79,> 50,> 50
COc1ccc(/C=C2\CCC/C(=C\c3ccc(OC)c(OC)c3)C2=O)cc1,4.51,> 50,> 50,< 4.70,5.08,5.18,> 50,5.11,5.14,> 50,> 50
COc1cc(/C=C2\CCC/C(=C\c3cccc(OC)c3OC)C2=O)ccc1O,4.84,> 50,> 50,< 4.70,4.97,5.07,> 50,4.94,5.23,> 50,> 50
COc1cc(/C=C/C(=O)CC(=O)/C=C/c2ccc(O)c(OC)c2)ccc1O [CURCUMIN],4.62,,,4.75,4.98,4.85,,5.01,4.88,,
COc1ccc(/C=C2\CCC/C(=C\c3ccc(O)cc3)C2=O)cc1OC,4.58,> 50,> 50,< 4.70,4.78,5.11,> 50,4.77,4.77,> 50,> 50
COc1cccc(/C=C2\CCC/C(=C\c3ccccc3Cl)C2=O)c1OC,4.35,> 50,> 50,< 4.70,4.92,4.99,> 50,4.95,4.93,> 50,> 50
COc1ccc(/C=C2\CCC/C(=C\c3ccc(Cl)cc3)C2=O)cc1OC,4.95,> 50,> 50,5.00,5.24,5.23,> 50,5.20,5.32,> 50,> 50
COc1ccccc1/C=C1\CCC/C(=C\c2ccc(OC)c(OC)c2)C1=O,4.74,> 50,> 50,< 4.70,5.09,5.11,> 50,5.10,5.09,> 50,> 50

# Source: ChEMBL document CHEMBL4270616, “Asymmetrical meta-methoxylated diarylpentanoids: Rational design, synthesis and anti-cancer evaluation in-vitro” (Eur J Med Chem, 2018)
